Measurements reported in ChEMBL document CHEMBL4665800, “Biased Agonism at Nociceptin/Orphanin FQ Receptors: A Structure Activity Study on N/OFQ(1-13)-NH” (J Med Chem, 2020).
Starred links: 1 amine or outer side, 2 acyl side, 3 side chain; linkers in the order of their positions; H or OH if unused. Positions of bridges follow the written chain, without caps; N, C: chain ends. Non-standard residues stand in square brackets, D forms with d. Residues, ends and D or L forms follow the SMILES beside them. Chains are numbered I, II in the order given. *: point of attachment. X1 = CCCCCCCCCCCCCCCC(=O)NCCCN1C(=O)CC(*)C1=O; X2 = O=C1CC([*:1])C(=O)N1CCCC(=O)[*:2]; Ac5c = NC1(C(=O)O)CCCC1; Ac3c = NC1(C(=O)O)CC1; Aib = CC(C)(N)C(=O)O

Tests used:
[1] = molecular target: T1, Nociceptin receptor (Homo sapiens, UniProt P41146); test: Agonist activity at NOP (unknown origin) […] assessed as induction of beta-arrestin2 activation incubated for 15 mins by BRET assay; format: cell-based, HEK293
[2] = molecular target: T1, Nociceptin receptor; test: Agonist activity at NOP (unknown origin) expressed in HEK293 cell membranes co-expressing Gbeta1-RGFP protein assessed as induction of G protein activation incubated for 15 mins by BRET assay; format: cell-based
Outline: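 Membranes (3 μg protein) from HEK293 cells stably co-expressing NOP-RLuc and Gβ1-RGFP, in DPBS. Coelenterazine 5 μM final; ligands in PBS–BSA 0.01%. BRET ratio (RGFP 510 nm / RLuc 460 nm) read 15 min after agonist, room temperature. Values are vehicle-subtracted stimulated BRET ratio. Mean of five experiments in duplicate.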

[3] = molecular target: T1, Nociceptin receptor; test: Bias factor, selectivity for agonist activity at NOP (unknown origin) expressed in HEK293 cell membranes co-expressing beta-arrestin2-RGFP protein assessed as induction of beta-arrestin2 activation to agonist activity at NOP (unknown origin) expressed in HEK293 cell membranes co-expressing Gbeta1-RGFP protein assessed as induction of G protein activation; format: cell-based
Outline: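 Concentration–response curves in the NOP G protein and β-arrestin 2 BRET assays were fitted to the Black–Leff operational model. Mean of at least five experiments with 95% confidence limits.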

T1 sequence (P41146 whole entry): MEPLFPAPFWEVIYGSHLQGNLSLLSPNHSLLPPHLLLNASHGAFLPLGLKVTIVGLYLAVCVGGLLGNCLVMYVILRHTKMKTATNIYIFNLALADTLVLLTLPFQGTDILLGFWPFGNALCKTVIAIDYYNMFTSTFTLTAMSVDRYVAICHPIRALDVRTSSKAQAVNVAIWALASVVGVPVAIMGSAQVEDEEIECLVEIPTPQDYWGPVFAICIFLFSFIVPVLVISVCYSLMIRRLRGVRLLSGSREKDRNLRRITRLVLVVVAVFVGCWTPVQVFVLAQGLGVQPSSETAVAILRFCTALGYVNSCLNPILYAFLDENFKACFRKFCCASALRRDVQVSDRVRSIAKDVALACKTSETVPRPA

Molecule | EC50 [1] | EC50 [2] | Selectivity Index [3]
CCCCCCCCCCCCCCCC(=O)NCCCN1C(=O)CC(SC[C@H](NC(=O)[C@H](C)NC(=O)[C@H](CO)NC(=O)[C@H](CCCCN)NC(=O)[C@H](CCCNC(=N)N)NC(=O)[C@H](C)NC(=O)CNC(=O)[C@@H](NC(=O)[C@H](Cc2ccccc2)NC(=O)CNC(=O)CNC(=O)[C@@H](N)Cc2ccccc2)[C@@H](C)O)C(=O)N[C@@H](CCCCN)C(N)=O)C1=O (some centres not stated) (H-FGGFTGARKSAC(X1)K-NH2) | 22.4 nM | 0.525 nM | –
H-FGGFAGARKSARK-NH2 | 741 nM | 75.9 nM | 0.4
H-FGGFNGARKSARK-NH2 | 27.5 nM | 9.33 nM | –
C[C@H](NC(=O)CNC(=O)[C@@H](NC(=O)[C@H](Cc1ccccc1)NC(=O)CNC(=O)CNC(=O)[C@@H](N)Cc1ccccc1)[C@@H](C)O)C(=O)N[C@@H](CCCNC(=N)N)C(=O)N[C@@H](CCCCN)C(=O)N[C@@H](CO)C(=O)NC(C)(C)C(=O)N[C@@H](CCCNC(=N)N)C(=O)N[C@@H](CCCCN)C(N)=O (H-FGGFTGARKS[Aib]RK-NH2) | – | – | 0.29
C[C@H](NC(=O)CNC(=O)[C@@H](NC(=O)[C@H](Cc1ccccc1)NC(=O)CNC(=O)CNC(=O)[C@@H](N)Cc1ccccc1)[C@@H](C)O)C(=O)N[C@@H](CCCNC(=N)N)C(=O)N[C@@H](CCCCN)C(=O)N[C@@H](CO)C(=O)N[C@@H](C)C(=O)N[C@@H](CCCNC(=N)N)C(=O)N[C@@H](CCCCN)C(=O)N[C@@H](CSC1CC(=O)N(CCCC(=O)NCC(=O)N[C@@H](CC(=O)O)C(=O)NCC(=O)N[C@@H](CC(=O)O)C(=O)NCC(=O)N[C@@H](CC(=O)O)C(=O)NCC(=O)N[C@@H](CC(=O)O)C(=O)NCC(=O)N[C@@H](CC(=O)O)C(=O)NCC(=O)N[C@@H](CC(=O)O)C(N)=O)C1=O)C(N)=O (some centres not stated) (I: H-FGGFTGARKSARKC-NH2 / II: GDGDGDGDGDGD-NH2; linker I:14-II:N via X2) | 49 nM | 17.8 nM | 0.81
C[C@H](NC(=O)CNC(=O)[C@@H](NC(=O)[C@H](Cc1ccccc1)NC(=O)CNC(=O)CNC(=O)[C@@H](N)Cc1ccccc1)[C@@H](C)O)C(=O)N[C@@H](CCCNC(=N)N)C(=O)N[C@@H](CCCCN)C(=O)N[C@@H](CO)C(=O)N[C@@H](C)C(=O)N[C@@H](CCCNC(=N)N)C(=O)N[C@@H](CCCCN)C(=O)N[C@@H](CSC1CC(=O)N(CCCC(=O)NCC(=O)N[C@@H](CCCCN)C(=O)NCC(=O)N[C@@H](CCCCN)C(=O)NCC(=O)N[C@@H](CCCCN)C(=O)NCC(=O)N[C@@H](CCCCN)C(=O)NCC(=O)N[C@@H](CCCCN)C(=O)NCC(=O)N[C@@H](CCCCN)C(N)=O)C1=O)C(N)=O (some centres not stated) (I: H-FGGFTGARKSARKC-NH2 / II: GKGKGKGKGKGK-NH2; linker I:14-II:N via X2) | 14.5 nM | 1.1 nM | 1.11
H-FGAFTGARKSARK-NH2 | 28.8 nM | 13.2 nM | -0.21
H-FGGFVGARKSARK-NH2 | 41.7 nM | 11.5 nM | 0.09
C[C@H](NC(=O)CCCN1C(=O)CC(SC[C@H](NC(=O)[C@H](CCCCN)NC(=O)[C@H](CCCNC(=N)N)NC(=O)[C@H](C)NC(=O)[C@H](CO)NC(=O)[C@H](CCCCN)NC(=O)[C@H](CCCNC(=N)N)NC(=O)[C@H](C)NC(=O)CNC(=O)[C@@H](NC(=O)[C@H](Cc2ccccc2)NC(=O)CNC(=O)CNC(=O)[C@@H](N)Cc2ccccc2)[C@@H](C)O)C(N)=O)C1=O)C(=O)N[C@@H](Cc1cnc[nH]1)C(=O)N[C@@H](C)C(=O)N[C@@H](Cc1cnc[nH]1)C(=O)N[C@@H](C)C(=O)N[C@@H](Cc1cnc[nH]1)C(=O)N[C@@H](C)C(=O)N[C@@H](Cc1cnc[nH]1)C(=O)N[C@@H](C)C(=O)N[C@@H](Cc1cnc[nH]1)C(=O)N[C@@H](C)C(=O)N[C@@H](Cc1cnc[nH]1)C(N)=O (some centres not stated) (I: H-FGGFTGARKSARKC-NH2 / II: AHAHAHAHAHAH-NH2; linker I:14-II:N via X2) | 9.33 nM | 7.94 nM | -0.05
CCCCCCCCCCCCCCCC(=O)NCCCN1C(=O)CC(SC[C@H](NC(=O)[C@H](CCCCN)NC(=O)[C@H](CCCNC(=N)N)NC(=O)[C@H](C)NC(=O)CNC(=O)[C@@H](NC(=O)[C@H](Cc2ccccc2)NC(=O)CNC(=O)CNC(=O)[C@@H](N)Cc2ccccc2)[C@@H](C)O)C(=O)N[C@@H](C)C(=O)N[C@@H](CCCNC(=N)N)C(=O)N[C@@H](CCCCN)C(N)=O)C1=O (some centres not stated) (H-FGGFTGARKC(X1)ARK-NH2) | 19.1 nM | 0.288 nM | 0.91
CCCCCCCCCCCCCCCC(=O)NCCCN1C(=O)CC(SC[C@H](NC(=O)[C@H](CO)NC(=O)[C@H](CCCCN)NC(=O)[C@H](CCCNC(=N)N)NC(=O)[C@H](C)NC(=O)CNC(=O)[C@@H](NC(=O)[C@H](Cc2ccccc2)NC(=O)CNC(=O)CNC(=O)[C@@H](N)Cc2ccccc2)[C@@H](C)O)C(=O)N[C@@H](CCCNC(=N)N)C(=O)N[C@@H](CCCCN)C(N)=O)C1=O (some centres not stated) (H-FGGFTGARKSC(X1)RK-NH2) | 34.7 nM | 0.437 nM | 1.11
CCCCCCCCCCCCCCCC(=O)NCCCN1C(=O)CC(SC[C@H](NC(=O)[C@H](CCCNC(=N)N)NC(=O)[C@H](C)NC(=O)[C@H](CO)NC(=O)[C@H](CCCCN)NC(=O)[C@H](CCCNC(=N)N)NC(=O)[C@H](C)NC(=O)CNC(=O)[C@@H](NC(=O)[C@H](Cc2ccccc2)NC(=O)CNC(=O)CNC(=O)[C@@H](N)Cc2ccccc2)[C@@H](C)O)C(N)=O)C1=O (some centres not stated) (H-FGGFTGARKSARC(X1)-NH2) | 55 nM | 1.26 nM | 0.7
C[C@H](NC(=O)CCCN1C(=O)CC(SC[C@H](NC(=O)[C@H](CCCCN)NC(=O)[C@H](CCCNC(=N)N)NC(=O)[C@H](C)NC(=O)[C@H](CO)NC(=O)[C@H](CCCCN)NC(=O)[C@H](CCCNC(=N)N)NC(=O)[C@H](C)NC(=O)CNC(=O)[C@@H](NC(=O)[C@H](Cc2ccccc2)NC(=O)CNC(=O)CNC(=O)[C@@H](N)Cc2ccccc2)[C@@H](C)O)C(N)=O)C1=O)C(=O)N[C@@H](CCCCN)C(=O)N[C@@H](C)C(=O)N[C@@H](CCCCN)C(=O)N[C@@H](C)C(=O)N[C@@H](CCCCN)C(=O)N[C@@H](C)C(=O)N[C@@H](CCCCN)C(=O)N[C@@H](C)C(=O)N[C@@H](CCCCN)C(=O)N[C@@H](C)C(=O)N[C@@H](CCCCN)C(N)=O (some centres not stated) (I: H-FGGFTGARKSARKC-NH2 / II: AKAKAKAKAKAK-NH2; linker I:14-II:N via X2) | 17.4 nM | 0.794 nM | 1.18
C[C@H](NC(=O)CNC(=O)[C@@H](NC(=O)[C@H](Cc1ccccc1)NC(=O)CNC(=O)CNC(=O)[C@@H](N)Cc1ccccc1)[C@@H](C)O)C(=O)N[C@@H](CCCNC(=N)N)C(=O)N[C@@H](CCCCN)C(=O)N[C@@H](CO)C(=O)NC1(C(=O)N[C@@H](CCCNC(=N)N)C(=O)N[C@@H](CCCCN)C(N)=O)CCCC1 (H-FGGFTGARKS[Ac5c]RK-NH2) | – | – | 0.31
H-FGGFTAARKSARK-NH2 | 79.4 nM | 21.9 nM | 0.04
C[C@H](NC(=O)CNC(=O)[C@@H](NC(=O)[C@H](Cc1ccccc1)NC(=O)CNC(=O)CNC(=O)[C@@H](N)Cc1ccccc1)[C@@H](C)O)C(=O)N[C@@H](CCCNC(=N)N)C(=O)N[C@@H](CCCCN)C(=O)N[C@@H](CO)C(=O)N[C@@H](C)C(=O)N[C@@H](CCCNC(=N)N)C(=O)N[C@@H](CCCCN)C(=O)N[C@@H](CSC1CC(=O)N(CCCC(=O)NCC(=O)N[C@@H](Cc2cnc[nH]2)C(=O)NCC(=O)N[C@@H](Cc2cnc[nH]2)C(=O)NCC(=O)N[C@@H](Cc2cnc[nH]2)C(=O)NCC(=O)N[C@@H](Cc2cnc[nH]2)C(=O)NCC(=O)N[C@@H](Cc2cnc[nH]2)C(=O)NCC(=O)N[C@@H](Cc2cnc[nH]2)C(N)=O)C1=O)C(N)=O (some centres not stated) (I: H-FGGFTGARKSARKC-NH2 / II: GHGHGHGHGHGH-NH2; linker I:14-II:N via X2) | 12.6 nM | 4.27 nM | 0.17
C[C@H](NC(=O)CCCN1C(=O)CC(SC[C@H](NC(=O)[C@H](CCCCN)NC(=O)[C@H](CCCNC(=N)N)NC(=O)[C@H](C)NC(=O)[C@H](CO)NC(=O)[C@H](CCCCN)NC(=O)[C@H](CCCNC(=N)N)NC(=O)[C@H](C)NC(=O)CNC(=O)[C@@H](NC(=O)[C@H](Cc2ccccc2)NC(=O)CNC(=O)CNC(=O)[C@@H](N)Cc2ccccc2)[C@@H](C)O)C(N)=O)C1=O)C(=O)N[C@@H](CC(=O)O)C(=O)N[C@@H](C)C(=O)N[C@@H](CC(=O)O)C(=O)N[C@@H](C)C(=O)N[C@@H](CC(=O)O)C(=O)N[C@@H](C)C(=O)N[C@@H](CC(=O)O)C(=O)N[C@@H](C)C(=O)N[C@@H](CC(=O)O)C(=O)N[C@@H](C)C(=O)N[C@@H](CC(=O)O)C(N)=O (some centres not stated) (I: H-FGGFTGARKSARKC-NH2 / II: ADADADADADAD-NH2; linker I:14-II:N via X2) | 93.3 nM | 24 nM | 0.51
C[C@H](NC(=O)[C@H](CO)NC(=O)[C@H](CCCCN)NC(=O)[C@H](CCCNC(=N)N)NC(=O)C1(NC(=O)CNC(=O)[C@@H](NC(=O)[C@H](Cc2ccccc2)NC(=O)CNC(=O)CNC(=O)[C@@H](N)Cc2ccccc2)[C@@H](C)O)CC1)C(=O)N[C@@H](CCCNC(=N)N)C(=O)N[C@@H](CCCCN)C(N)=O (H-FGGFTG[Ac3c]RKSARK-NH2) | – | – | 0.4
C[C@H](NC(=O)[C@H](CO)NC(=O)[C@H](CCCCN)NC(=O)[C@H](CCCNC(=N)N)NC(=O)C1(NC(=O)CNC(=O)[C@@H](NC(=O)[C@H](Cc2ccccc2)NC(=O)CNC(=O)CNC(=O)[C@@H](N)Cc2ccccc2)[C@@H](C)O)CCCC1)C(=O)N[C@@H](CCCNC(=N)N)C(=O)N[C@@H](CCCCN)C(N)=O (H-FGGFTG[Ac5c]RKSARK-NH2) | – | – | 0.08
